# Test results from the RNAGym collection of RNA variant scans (doi:10.1126/science.aae0568).
# This sample holds only a part of the variants without activity.
# B1: tRNA (parent)
# chain: GUUCCGUUGGCGUAAUGGUAACGCGUCUCCCUCCUAAGGAGAAGACUGCGGGUUCGAGUCCCGUACGGAACG
# Variants of: B1
# Assay: yeast fitness relative to wild type (ratio to wild type); higher = fitter; tRNA-Arg(CCU), competitive growth, 37 C, YPD
# Procedure, shortened: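 Start and end populations of a pooled competition were compared by 100-nucleotide paired-end sequencing of gene amplicons. The Saccharomyces cerevisiae strains carried tRNA-Arg(CCU) gene variants at the native genomic locus, synthesised with a 3% per-site mutation rate at 69 sites, and competed in YPD at 37°C for 24 hours in six parallel replicates. Darwinian fitness relative to wild type was based on the change in genotype frequencies. Genotypes required ≥ 100 starting reads, and estimates < 0.5 were set to 0.5.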
row,Variant,yeast fitness
1,U2G C11A C24A U26A G44C,≤ 0.5
2,U2G C11A C24A U26A G44C G68A,≤ 0.5
3,U2G C11G,0.703
4,U2G C11G A20U C24G,0.534
5,U2G C11G A20U C24G C60G G68C,0.518
6,U2G C11G A20U C24G G51A C60G G68C,≤ 0.5
7,U2G C11G C49A C60U G68C,≤ 0.5
8,U2G C11G C66U,≤ 0.5
9,U2G C11G G38C G44A C62U U64C,≤ 0.5
10,U2G C11G U19C A20G C24U C31G,≤ 0.5
11,U2G C11U A20C A70C,0.667
12,U2G C22A G25A,0.639
13,U2G C22A G25A G56A,≤ 0.5
14,U2G C22A G25C C33U A69C,≤ 0.5
15,U2G C22U C66U,0.563
16,U2G C22U U32C A43C G50C,≤ 0.5
17,U2G C22U U32C G50C,0.658
18,U2G C24A C31G,≤ 0.5
19,U2G C24A C46A A69U,0.774
20,U2G C24G C29G C31G U64C,≤ 0.5
21,U2G C24G C30G C31U U35A A36U G44A G63C,0.552
22,U2G C27A G67U,≤ 0.5
23,U2G C27G C33U,0.644
24,U2G C27U A45C,0.657

row,Variant,yeast fitness
1,U2G C27U C46U,0.999
2,U2G C29G C49G,≤ 0.5
3,U2G C29U,0.851
4,U2G C29U U54C A57G U59C,≤ 0.5
5,U2G C30A U35G G51C,≤ 0.5
6,U2G C30G C61U G68A,0.531
7,U2G C30U C46A,0.692
8,U2G C30U U32C C55G,≤ 0.5
9,U2G C30U U59C,≤ 0.5
10,U2G C31A G56U G67A,≤ 0.5
11,U2G C31G A37G,0.605
12,U2G C31G A57U A65G,≤ 0.5
13,U2G C31U G48C G67C,0.702
14,U2G C33A C49G U64C G67C,≤ 0.5
15,U2G C33A G39C,≤ 0.5
16,U2G C33U C34G A69U,≤ 0.5
17,U2G C33U C34G U59A,≤ 0.5
18,U2G C46A G63C,0.56
19,U2G C55U C62G C66A,0.577
20,U2G C60A C66G,0.989
21,U2G C60U C61A G67C,≤ 0.5
22,U2G C61G,0.556
23,U2G C62G G67A,0.526
24,U2G C62U,0.863

row,Variant,yeast fitness
1,U2G G6A A20G,0.61
2,U2G G6A G12A C27U A36U C60G,≤ 0.5
3,U2G G6A U13G C49U G56A A70G,≤ 0.5
4,U2G G9C A20G A42C C46G C49U A69C,0.576
5,U2G G9C A20G A42C C46G C49U C62A A69C,≤ 0.5
6,U2G G9C A70G,0.585
7,U2G G9C G12A U32C A42C C46A A65U,≤ 0.5
8,U2G G10A,0.697
9,U2G G10A A15U A21C G25C,≤ 0.5
10,U2G G10C A45U C46U U47C U64C,≤ 0.5
11,U2G G10C A70C,≤ 0.5
12,U2G G10C G56C A69U,≤ 0.5
13,U2G G10C U35G C46U A65C G67C,≤ 0.5
14,U2G G12A A14G,0.561
15,U2G G12A A15U C24G U53A U64A,≤ 0.5
16,U2G G12A C34A A37G,≤ 0.5
17,U2G G12A C55U C61A,≤ 0.5
18,U2G G17A C24U A36U A37U A70U,≤ 0.5
19,U2G G17A G23A G38C A40G,0.694
20,U2G G17C C33U U47A A69U,≤ 0.5
21,U2G G18A C27A C30U,≤ 0.5
22,U2G G18A C27A C30U A65U,≤ 0.5
23,U2G G25C C27G C34U U35A G38A U59A,≤ 0.5
24,U2G G25C C29U C33U A40G G52A U59C A65U,0.581

row,Variant,yeast fitness
1,U2G G25U C49U A65G,0.64
2,U2G G39A C61G,≤ 0.5
3,U2G G39C,0.715
4,U2G U7C G18C A42U C49G,≤ 0.5
5,U2G U7G U16C C24U C34U G50A U54C A65U,≤ 0.5
6,U2G U13A,0.822
7,U2G U16G C27A A36C G51A,0.536
8,U2G U19A A21G A42C G48C C49A,≤ 0.5
9,U2G U19A A21G G39C C60G G67C,≤ 0.5
10,U2G U26G C30U U59G U64G G68A,≤ 0.5
11,U2G U32C C33G C62U,0.535
12,U2G U35A U54G,≤ 0.5
13,U2G U47G G67U,≤ 0.5
14,U2G U54C C66U,≤ 0.5
15,U3A A14C A20C U64A,≤ 0.5
16,U3A A14C A42C U47C,≤ 0.5
17,U3A A14G,0.934
18,U3A A14G C31G A37U A65U,≤ 0.5
19,U3A A14G C46G,0.62
20,U3A A14G G58A,0.883
21,U3A A14U C60G C61U C62G A65U,≤ 0.5
22,U3A A15C G44A A57U,≤ 0.5
23,U3A A15U A21C G39C A43G U54C,≤ 0.5
24,U3A A20G C29U G48C,≤ 0.5

row,Variant,yeast fitness
1,U3A A20U G67U,0.598
2,U3A A21C C24G C62G,0.599
3,U3A A21C C24G G68A,≤ 0.5
4,U3A A21G A70C,1.05
5,U3A A21G G23C A65C,≤ 0.5
6,U3A A36C G51C,0.534
7,U3A A36G G68A A70C,0.566
8,U3A A36U A37G,≤ 0.5
9,U3A A36U A43G G52C,≤ 0.5
10,U3A A36U A43G G52C G63A G67U A70C,0.557
11,U3A A36U A57G G63C,0.681
12,U3A A37C C62U,0.529
13,U3A A40G A42G A57C C66U,≤ 0.5
14,U3A A45U C46G G52A,0.613
15,U3A A57U A65C A69C,0.593
16,U3A A65C,0.879
17,U3A A65C A70U,0.66
18,U3A A65G G68A A70U,0.556
19,U3A C4A U8C C29G A37C A69C,≤ 0.5
20,U3A C4G A43G,≤ 0.5
21,U3A C4G G9A C11G,≤ 0.5
22,U3A C4G G68A,≤ 0.5
23,U3A C4G U8A C24G U53C G58A,≤ 0.5
24,U3A C4G U8A C34U,≤ 0.5

row,Variant,yeast fitness
1,U3A C4U A43C G50A A70U,≤ 0.5
2,U3A C4U C11A G44A,≤ 0.5
3,U3A C4U C31A C66G G68C,≤ 0.5
4,U3A C4U C33G C34G A57U,0.63
5,U3A C4U C33G C34G U54A,≤ 0.5
6,U3A C4U G10A C33G C34G A57U,≤ 0.5
7,U3A C4U G25C A69C,≤ 0.5
8,U3A C4U G48U,≤ 0.5
9,U3A C4U U8A G10A A21G U53A A65C A70G,≤ 0.5
10,U3A C4U U32C U64C,0.877
11,U3A C5A A45C G50C C61U G68A,≤ 0.5
12,U3A C5A A45C G50C U64C,0.54
13,U3A C5A C30G G38C C61A,0.655
14,U3A C5A G6C A15G U16A U26G C60G C61U,0.514
15,U3A C5A G6C A15G U16A U26G G38C U54A,≤ 0.5
16,U3A C5A G6C A37C A45U G68C,≤ 0.5
17,U3A C5A G23A G68U,0.816
18,U3A C5A U8G G10A C31U U47C,0.632
19,U3A C5G A21U C22U G41A A43C G51C C66U G67U,≤ 0.5
20,U3A C5G G56U,≤ 0.5
21,U3A C5G U35A A40U C46G U53A,0.583
22,U3A C5U A37U,≤ 0.5
23,U3A C5U A42G G52C A57G,≤ 0.5
24,U3A C5U C31A A45C C46G G52C,≤ 0.5

row,Variant,yeast fitness
1,U3A C5U C33G,0.639
2,U3A C5U C46A,0.724
3,U3A C11A A20G G39A G51A U53A G63C,≤ 0.5
4,U3A C11A C33U,0.502
5,U3A C11A C33U G58C,≤ 0.5
6,U3A C11G C61A,≤ 0.5
7,U3A C11G G12A C22U G39A,≤ 0.5
8,U3A C11U,0.808
9,U3A C11U A65C,0.61
10,U3A C11U U13A G17C G18C A36C,≤ 0.5
11,U3A C22G,0.714
12,U3A C22G C24U C33A G58A,≤ 0.5
13,U3A C22G C31G,≤ 0.5
14,U3A C22U C24A C27U A43C,0.522
15,U3A C22U G39A C66U A69C,≤ 0.5
16,U3A C22U U28A A37U G51C C66U,≤ 0.5
17,U3A C24G A69C,≤ 0.5
18,U3A C24U C31G A37G,≤ 0.5
19,U3A C24U C31G G44C A69U,≤ 0.5
20,U3A C27A C29G A65G,≤ 0.5
21,U3A C27A C30U G41C A43U C49A,≤ 0.5
22,U3A C27G A43G,≤ 0.5
23,U3A C27G C31U C33U A42C G58C,≤ 0.5
